Screening results (PubChem BioAssay)
A selection: hits, their analogues and other compounds. The true share with any hit is near 4.1%.
KCNK9 inh: human KCNK9 channel inhibition | HEK293 KCNK9, FluxOR thallium flux fluorescence; stronger effect = lower value | B-score at 10 µM | actives 1.2% (n = 310,000) | AID 488922;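 active = ratio B-score over 3 SD below the library mean, with starting fluorescence within 5 SD of its mean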;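 also: negative B-score means less thallium flux so channel inhibition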
Target sequence (Q9NPC2 whole entry, looked up): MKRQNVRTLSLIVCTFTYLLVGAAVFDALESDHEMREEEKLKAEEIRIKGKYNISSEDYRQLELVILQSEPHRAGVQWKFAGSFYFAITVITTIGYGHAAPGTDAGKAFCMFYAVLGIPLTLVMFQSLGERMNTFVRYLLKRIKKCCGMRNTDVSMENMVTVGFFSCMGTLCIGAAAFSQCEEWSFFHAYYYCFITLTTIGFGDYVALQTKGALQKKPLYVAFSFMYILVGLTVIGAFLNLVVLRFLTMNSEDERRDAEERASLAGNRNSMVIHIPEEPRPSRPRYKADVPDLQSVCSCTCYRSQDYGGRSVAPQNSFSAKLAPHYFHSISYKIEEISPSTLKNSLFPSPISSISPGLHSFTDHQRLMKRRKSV
KCNK3 block: human KCNK3 channel inhibition, primary screen; CHO-KCNK3 thallium flux, FluxOR fluorescence; stronger effect = lower value; actives 0.84% (n = 340,000); AID 602410; B-score at 10 µM; O14649;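 active = B-score under library mean minus 4 SD, starting fluorescence ratio at most library mean plus 5 SD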;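 also: more negative B-score means stronger inhibition of thallium flux through KCNK3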
hERG protect: hERG (human) protection from proarrhythmic block; Q12809; CHO-hERG, FluxOR thallium flux, dofetilide IC70 present; activation (rescue from dofetilide block), less the hit threshold, % at 10 µM; actives 0.51% (n = 310,000); AID 1511;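 active = activation above the mean of controls blocked by dofetilide plus 5 SD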;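 also: thallium influx through hERG after potassium depolarization seen as dye fluorescence rise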
KCNQ1 pot: potentiators or activators of human KCNQ1 potassium channel. P51787. B-score at 10 µM. CHO-K1 KCNQ1, thallium flux FluxOR fluorescence; stronger effect = higher value. actives 0.35% (n = 310,000). AID 2648;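 active = fluorescence ratio B-score, a plate-corrected score, at least three library SD, with initial intensity B-score within 5 SD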
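System: Stable KCNQ1 CHO-K1 line | Incubation: 90 min dye loading and 20 min compound exposure, both at room temperature | Measure: Ratio B score | Medium: Assay buffer for compound exposure, DMSO matched across wells | Compound dosing: Single-concentration screen | Probe or stimulus: K+/Tl+ depolarizing stimulus | Measured by: Kinetic FluxOR fluorescence, 10 s baseline plus 110 s post-stimulus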
Cl transport mod: modulates chloride dependent transport by human KCC2; KCC2 cells, thallium flux FluoZin-2 fluorescence; actives 2.2% (n = 190,000); B-score of Tl+ flux slope (higher = more flux/activation; lower = inhibition) at 10 µM; Q9H2X9;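 active = thallium flux slope and its plate-corrected score both differing from the plate sample mean at a set confidence after two filtering rounds, in either direction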;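 also: slope of fluorescence scaled to starting intensity during 10 to 20 s after thallium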
KCNQ1 inh: blocks the human KCNQ1 potassium channel. B-score at 10 µM. CHO-K1 KCNQ1, FluxOR thallium flux fluorescence; stronger effect = higher value. AID 2642. actives 1.3% (n = 310,000);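 active = compounds whose thallium flux B-score, printed positive for inhibition, exceeds three library SD while starting fluorescence stays within three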;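 also: channel opened by potassium depolarization with thallium stimulus after 20 min compound exposure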
* = called active by the depositor; i = inactive; · = no result given.

SMILES	KCNK9 inh	KCNK3 block	hERG protect	KCNQ1 pot	Cl transport mod	KCNQ1 inh
NC(=O)C1(Nc2ccccc2)CCCC1	·	i	·	·	·	·
Cc1ccccc1SCC(=O)Nc1cc(C(F)(F)F)ccc1N1CCOCC1	i	i	-12	i	·	14*
COc1ccc(Nc2nc3ccccc3nc2-n2nc(C)cc2C)cc1	-7.2*	i	-8	i	0.013	i
Cc1cc(S(=O)(=O)N2CCOCC2)ccc1OCC(=O)NCc1ccco1	i	i	6.7*	i	·	i
CCOC(=O)C1=C(C)NC(C)=C(C(=O)OCC)C1c1ccccc1/C=C/C(=O)OC(C)(C)C	i	·	-10	i	·	8*
Cc1cc(C)c(S(=O)(=O)N2CCN(C(=O)c3ccc(-n4nc(C)c(Cl)c4C)cc3)CC2)c(C)c1	·	i	·	·	·	·
CC(CCc1ccccc1)NC(=O)c1ccc(NC(=O)c2cccc(Br)c2)cc1 (stereo not given)	-7.4*	i	-2	i	0.41	i
C[C@H]1CN(S(=O)C(C)(C)C)[C@H](CCO)/C1=C\c1ccccc1 (stereo not given in full)	·	i	·	·	·	·
COc1ccc(C(=O)CCS(=O)(=O)c2ccc(F)cc2)cc1OC	i	i	-15	24*	·	i
CC1(C)CC(c2nc(-c3ccc([N+](=O)[O-])cc3)cs2)CCO1 (stereo not given)	i	i	-22	i	-0.31	7*
COc1ccc(C2(C)C(C#N)C(=O)NC(=O)C2C#N)cc1 (stereo not given)	·	i	·	·	·	·
COc1cccc(NC(=O)C2C3C=CC(C3)C2C(=O)O)c1 (stereo not given)	i	i	7.4*	i	·	i
CC(=O)Nc1ccccc1C(=O)C(=O)Nc1ccc(Cl)cc1	i	i	8.2*	i	-0.66	i
CCOc1ccc(CN(C)Cc2cc(=O)oc3c(C)c(C)ccc23)cc1OC	·	i	·	·	·	·
CCCCOC(=O)n1c(=S)oc2cc(Cl)ccc21	i	i	-5	i	1.2	i
CC(C)c1ccc(/C=C2\Oc3c(ccc(O)c3CN3CCN(C)CC3)C2=O)cc1	i	i	-21	i	-0.42	i
O=S(=O)(Nc1ccccc1N1CCCCC1)c1ccc(Cl)s1	-7.4*	i	-4	i	12*	i
COc1ccc(/C=C/c2cc(-c3ccc(C)cc3)o[n+]2C)cc1	i	i	-28	i	-0.67	9*
O=C(NNC(=S)NC(=O)c1ccc(Br)cc1)c1cccc([N+](=O)[O-])c1	i	i	-1	21*	·	i
COC1=CC(=O)C(O)=C(CCCCCCC/C=C/CCCCCCCC2=C(O)C(=O)C=C(OC)C2=O)C1=O	i	i	-6	i	·	10*
O=[N+]([O-])c1ccc(F)cc1OCc1cccc(S(=O)(=O)N2CCOCC2)c1	i	i	-21	i	·	i
Cc1ccc(C)c(-n2c(-c3ccco3)n[nH]c2=S)c1	i	i	-5	i	·	i
CCOC(=O)[C@H]1[C@H]2COc3ccccc3[C@@H]2N2C(=O)c3c(C)cc(C)cc3NC(=O)[C@@]12C	·	i	·	·	·	·
CC(C)(C)OC(=O)NCCc1nnc(SCc2ccc(Cl)cc2Cl)o1	i	i	-16	i	-0.0044	i
Cc1cc(C(=O)COC(=O)c2cccnc2Cl)c(C)n1C	·	i	·	·	·	·
CSc1ccc(S(=O)(=O)N2CCC(C(=O)N3CCc4ccccc4C3)CC2)cc1	i	i	-7	i	·	i
Cc1ccc(CNC(=O)CN(C(=O)C2(C)CC(=O)N=C3C=CC=CN32)c2ccc(F)cc2)cc1 (stereo not given)	i	i	-2	i	·	i
Cc1ccc(C(=O)O/N=C/c2c(Cl)n(C)c3ccccc23)cc1	i	i	-1	i	-0.39	i
